Source: article PMC7253076 (Cell chemical biology, 2019)
Values joined by “and” are separate entries in the source; they are usually repeats but may differ in a detail not shown here. Equal entries are not always repeated. One block for each molecule: values may come before it.

Tests used:
[1] = tested on: human stem-cell-derived motor neurons carrying the ALS-causing SOD1^A4V mutation; assay: Motor neuron CPA survival assay, SOD1^A4V ALS motor neurons; conditions: for EC50: Homo sapiens, Neuron, read-out: EC50 in motor neuron survival assay
HGK [2] = biological target: HGK (Homo sapiens, UniProt O95819); assay: Cell-free radiolabeled ATP kinase assay; format: biochemical
Summary of the method: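 Recombinant HGK and substrate with test compound in radiometric HotSpot assay at 25°C: ATP plus 33P-ATP at 10 μM final, 120 min, then spotted on P81 filter paper and washed. IC50 from 10 concentrations, 0.0002–0.1 μM in 2-fold steps. Otherwise single concentrations were used; the 371-kinase panel was run at 0.1 μM. Activity is % remaining versus DMSO alone.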

[3] = tested on: TNFα release in LPS-stimulated mouse N9 microglial cells; assay: TNFα ELISA in LPS-stimulated N9 microglia; format: cell-based; conditions: for EC50: Mus musculus, N9, 24 h, read-out: EC50 for decrease of TNFα secretion
Summary of the method: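 N9 mouse microglia were plated at 8000 cells/well on gelatin in DMEM/10% FBS. At 24 h, cells were treated with LPS (E. coli O111:B4) plus test compound at stated concentrations. 24 h later, medium TNFα was measured by ELISA (A450, 540 nm correction). Viability of remaining cells was checked by AlamarBlue, 4 h at 37°C. n = 2 wells; means ± SEM.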

MLK3 = MLK3 (Homo sapiens, UniProt Q16584); assay: Cell-free radiolabeled ATP kinase assay; format: biochemical; conditions: for activity at MLK3: single concentration, cell-free
MLK1 = MLK1 (Homo sapiens, UniProt P80192); assay: Cell-free radiolabeled ATP kinase assay; format: biochemical; conditions: single concentration
Summary of the method: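 MLK1 radiometric HotSpot assay: recombinant kinase and substrate at 25°C with ATP plus 33P-ATP at 10 μM final, 120 min, spotted on P81 paper and washed. Single-dose panel run at 0.1 μM; IC50 series for MLK1 spanned 0.002–1 μM in 2-fold steps. Read-out is % remaining activity versus DMSO.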

JNK pathway = assay: Western blots of JNK pathway in CPA-treated motor neurons; format: cell-based, mouse; conditions: western blot; for inhibition of JNK pathway components: Fig. S2
Summary of the method: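 Day-6 embryoid bodies from mouse ES cells (HB9::GFP reporter, human SOD1 transgene; RA 1 μM + SAG 0.5 μM) were given CPA 10 μM plus test compound 0.5 μM for 4 h, then lysed in HEPES/Triton/SDS buffer. Immunoblots used phospho-JNK (Thr183/Tyr185), phospho-c-Jun (Ser63), phospho-MKK4 (Ser257), total proteins and cleaved caspase 3 at 1:1000, with GAPDH at 1:3000. Signals normalised to GAPDH, phospho to total, and expressed as % of CPA; n = 2 differentiations; unpaired two-tailed t-tests.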

[4] = tested on: motor neurons differentiated from human induced pluripotent stem cells derived from a healthy patient; assay: Motor neuron CPA survival assay, healthy-patient iPSC-derived motor neurons; format: cell-based; conditions: for rescue of CPA toxicity / neuroprotection: CPA-treated healthy human motor neurons, 72 h; for concentrations toxic to motor neurons in the absence of CPA: without CPA
[5] = tested on: kinases assayed in cell-free conditions; assay: Kinase selectivity score from published cell-free panels; format: biochemical
[6] = tested on: mouse stem cell-derived motor neurons; conditions: CPA-treated; ref Thams et al., 2019; cited from earlier work
[7] = In vivo pharmacokinetics, IP injection or oral gavage; parameters: species or system mouse; conditions: for Brain AUC / Brain mean Cmax / Kp at 3 h / Cmax: mouse; for Brain AUC / Brain mean Cmax: ± SEM; for Kp at 3 h / Cmax: male, B6SJLF1/J; for Kp at 3 h: brain and plasma; for Cmax: plasma
Summary of the method: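 Dosing solution: DMSO stock diluted to 2 mg/mL in 40% PEG-400 plus 55% of a 20% hydroxypropyl-β-cyclodextrin solution. Given at 10 mg/kg IP or by oral gavage to 8-week-old male wild-type B6SJLF1/J mice, n = 3 per route per time point. At 15 min, 3, 8 or 24 h: trunk blood (EDTA 50 mM final, plasma) and fresh brain taken. Analysed by LC-MS against calibration curves; means ± SEM.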

[8] = tested on: CPA-treated motor neurons; assay: CPA-treated motor neurons, PKC/ABL inhibitors; format: cell-based; conditions: data not shown
HGK [9] = conditions: 1 μM; ref Goodfellow et al., 2013; cited from earlier work
[10] = ref Goodfellow et al. (2013); cited from earlier work
[11] = tested on: HIV-mediated microgliosis in the brain; conditions: mice, ref Marker et al. (2013), cited from earlier work
[12] = ref Tang et al., 2012; cited from earlier work
[13] = CPA-treated SOD1^A4V motor neurons
[14] = CPA 10 μM + compound 0.5 μM, 4 h

HGK (Homo sapiens, UniProt O95819), sequence (O95819 whole entry): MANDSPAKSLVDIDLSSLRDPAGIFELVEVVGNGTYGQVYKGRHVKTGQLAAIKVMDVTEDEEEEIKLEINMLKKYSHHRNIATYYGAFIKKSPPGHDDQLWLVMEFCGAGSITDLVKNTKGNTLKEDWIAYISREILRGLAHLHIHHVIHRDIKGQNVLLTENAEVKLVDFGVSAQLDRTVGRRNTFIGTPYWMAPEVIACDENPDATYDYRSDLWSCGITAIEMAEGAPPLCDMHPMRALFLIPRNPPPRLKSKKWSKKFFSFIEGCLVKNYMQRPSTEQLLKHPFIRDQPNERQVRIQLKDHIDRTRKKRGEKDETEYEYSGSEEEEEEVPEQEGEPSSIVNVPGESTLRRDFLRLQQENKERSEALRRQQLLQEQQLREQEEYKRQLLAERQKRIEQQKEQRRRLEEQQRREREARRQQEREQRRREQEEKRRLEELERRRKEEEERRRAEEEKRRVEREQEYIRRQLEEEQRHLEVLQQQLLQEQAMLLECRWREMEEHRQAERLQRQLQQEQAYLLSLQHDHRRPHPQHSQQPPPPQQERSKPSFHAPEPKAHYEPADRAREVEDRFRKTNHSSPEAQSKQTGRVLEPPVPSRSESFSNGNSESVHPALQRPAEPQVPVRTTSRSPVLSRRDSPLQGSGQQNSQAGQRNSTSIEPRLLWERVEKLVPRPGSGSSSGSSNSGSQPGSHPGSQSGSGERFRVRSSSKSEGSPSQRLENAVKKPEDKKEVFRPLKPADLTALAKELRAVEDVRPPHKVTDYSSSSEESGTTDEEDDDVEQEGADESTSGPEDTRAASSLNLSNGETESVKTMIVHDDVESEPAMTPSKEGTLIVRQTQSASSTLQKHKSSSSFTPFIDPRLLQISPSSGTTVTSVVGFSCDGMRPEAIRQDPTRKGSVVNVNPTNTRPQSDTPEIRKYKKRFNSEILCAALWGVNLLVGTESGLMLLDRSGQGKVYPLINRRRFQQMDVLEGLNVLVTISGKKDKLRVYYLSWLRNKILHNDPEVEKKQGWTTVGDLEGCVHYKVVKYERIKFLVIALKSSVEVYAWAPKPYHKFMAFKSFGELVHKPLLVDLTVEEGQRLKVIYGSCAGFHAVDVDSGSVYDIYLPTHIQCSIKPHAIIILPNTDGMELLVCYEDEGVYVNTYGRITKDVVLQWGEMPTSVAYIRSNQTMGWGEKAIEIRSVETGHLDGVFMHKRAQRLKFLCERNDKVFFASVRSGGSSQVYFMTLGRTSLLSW
MLK3, sequence (Q16584 whole entry): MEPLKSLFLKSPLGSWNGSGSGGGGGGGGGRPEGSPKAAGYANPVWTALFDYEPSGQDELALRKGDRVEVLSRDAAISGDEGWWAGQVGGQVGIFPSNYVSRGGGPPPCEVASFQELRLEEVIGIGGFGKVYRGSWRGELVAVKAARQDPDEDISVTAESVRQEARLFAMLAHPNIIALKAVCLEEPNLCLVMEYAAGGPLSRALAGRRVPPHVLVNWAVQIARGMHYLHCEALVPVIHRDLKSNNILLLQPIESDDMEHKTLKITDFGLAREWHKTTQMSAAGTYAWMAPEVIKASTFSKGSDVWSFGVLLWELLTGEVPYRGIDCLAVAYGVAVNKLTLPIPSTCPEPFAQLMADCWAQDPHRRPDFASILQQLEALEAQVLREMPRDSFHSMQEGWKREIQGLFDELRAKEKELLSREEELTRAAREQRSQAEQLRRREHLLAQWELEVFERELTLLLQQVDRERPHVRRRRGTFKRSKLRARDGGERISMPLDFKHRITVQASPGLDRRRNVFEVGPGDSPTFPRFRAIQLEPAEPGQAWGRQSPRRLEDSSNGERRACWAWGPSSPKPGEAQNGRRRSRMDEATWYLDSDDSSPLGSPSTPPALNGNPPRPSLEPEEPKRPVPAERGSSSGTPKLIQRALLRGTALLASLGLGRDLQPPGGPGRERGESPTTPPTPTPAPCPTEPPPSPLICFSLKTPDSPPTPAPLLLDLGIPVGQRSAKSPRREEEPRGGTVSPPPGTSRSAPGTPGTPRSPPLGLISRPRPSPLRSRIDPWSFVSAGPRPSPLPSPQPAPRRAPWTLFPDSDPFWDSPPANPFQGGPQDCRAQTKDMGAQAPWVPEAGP
MLK1, sequence (P80192 whole entry): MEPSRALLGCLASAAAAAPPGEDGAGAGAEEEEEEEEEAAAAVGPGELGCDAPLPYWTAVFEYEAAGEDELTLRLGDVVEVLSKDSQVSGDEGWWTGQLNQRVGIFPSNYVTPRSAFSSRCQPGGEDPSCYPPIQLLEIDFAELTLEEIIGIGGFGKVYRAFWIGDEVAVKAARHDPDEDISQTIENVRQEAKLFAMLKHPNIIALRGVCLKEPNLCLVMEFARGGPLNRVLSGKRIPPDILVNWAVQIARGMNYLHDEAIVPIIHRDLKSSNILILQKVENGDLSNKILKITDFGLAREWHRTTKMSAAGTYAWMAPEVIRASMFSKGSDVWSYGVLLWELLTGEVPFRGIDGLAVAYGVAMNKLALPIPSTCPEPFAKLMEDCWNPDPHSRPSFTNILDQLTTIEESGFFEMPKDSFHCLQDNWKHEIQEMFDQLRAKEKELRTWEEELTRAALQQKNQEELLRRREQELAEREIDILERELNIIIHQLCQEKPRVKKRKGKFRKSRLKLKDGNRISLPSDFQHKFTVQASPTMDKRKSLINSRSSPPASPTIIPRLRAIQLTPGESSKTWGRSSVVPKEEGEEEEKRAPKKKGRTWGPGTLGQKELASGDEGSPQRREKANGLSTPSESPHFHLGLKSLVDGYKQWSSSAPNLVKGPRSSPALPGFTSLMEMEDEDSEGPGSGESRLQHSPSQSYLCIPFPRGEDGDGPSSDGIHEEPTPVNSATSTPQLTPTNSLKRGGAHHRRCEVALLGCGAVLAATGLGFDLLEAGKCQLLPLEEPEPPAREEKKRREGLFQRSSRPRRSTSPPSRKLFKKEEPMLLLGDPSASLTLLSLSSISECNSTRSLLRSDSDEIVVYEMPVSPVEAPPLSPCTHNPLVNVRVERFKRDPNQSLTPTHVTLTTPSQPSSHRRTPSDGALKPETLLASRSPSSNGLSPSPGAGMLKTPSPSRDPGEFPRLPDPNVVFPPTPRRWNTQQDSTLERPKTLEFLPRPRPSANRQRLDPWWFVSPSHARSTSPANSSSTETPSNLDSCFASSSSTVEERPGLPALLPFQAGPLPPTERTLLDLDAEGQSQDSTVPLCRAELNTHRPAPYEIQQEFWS

Compound: CN1CCN(Cc2ccc(-c3cnc4[nH]cc(-c5cccc(F)c5)c4c3)cc2)CC1 [7y, 3-(3-Fluorophenyl)-5-(4-((4-methylpiperazin-1-yl)methyl)phenyl)-1H-pyrrolo[2,3-b]pyridine]
maximum efficacy compared with compound 1 [1, 13]: greater maximum efficacy than compound 1

Compound: CN1CC2CCC(C1)N2Cc1ccc(-c2cnc3[nH]cc(-c4cccc5[nH]ncc45)c3c2)cc1 [12e, 4-(5-(4-((3-Methyl-3,8-diazabicyclo[3.2.1]octan-8-yl)methyl)phenyl)-1H-pyrrolo[2,3-b]pyridin-3-yl)-1H-indazole]
inhibition of HGK activity (HGK [2]; single concentration, cell-free): strongly inhibited HGK activity
effect on TNFα release at 0.5 μM ([3]; 0.5 μM, LPS-stimulated N9 microglia): did not inhibit TNFα release
effect on TNFα levels ([3]; LPS-stimulated N9 microglia): did not significantly decrease TNFα levels
activity at MLK3 (MLK3): little activity at MLK3
inhibition of MLK1 (MLK1): inability to inhibit MLK3 and MLK1
neuroprotection in CPA survival assay [1, 13]: highly neuroprotective

Compound: CN1CC2CCC(C1)N2Cc1ccc(-c2cnc3[nH]cc(-c4cccc(Cl)c4)c3c2)cc1 [12f, 3-(3-Chlorophenyl)-5-(4-((3-methyl-3,8-diazabicyclo[3.2.1]octan-8-yl)methyl)phenyl)-1H-pyrrolo[2,3-b]pyridine]
EC50 ([1]; 72 h): 0.11 µM
concentrations at which compound was toxic ([1]; motor neuron survival assay): above 0.3 μM

Compound: OCCN1CCN(Cc2ccc(-c3cnc4[nH]cc(-c5cccc(F)c5)c4c3)cc2)CC1 [12h, 2-(4-(4-(3-(3-Fluorophenyl)-1H-pyrrolo[2,3-b]pyridin-5-yl)benzyl)piperazin-1-yl)ethan-1-ol]
inhibition of JNK pathway components (JNK pathway): effectively inhibit the same JNK pathway components as compound 1
concentrations that completely blocked the effects of CPA treatment [1, 13]: < 0.3 µM

Compound: O[C@@H]1CCN(Cc2ccc(-c3cnc4[nH]cc(-c5cccc(F)c5)c4c3)cc2)C1 [12i, (R)-1-(4-(3-(3-Fluorophenyl)-1H-pyrrolo[2,3-b]pyridin-5-yl)benzyl)pyrrolidin-3-ol]
inhibition of JNK pathway components (JNK pathway): effectively inhibit the same JNK pathway components as compound 1
concentrations that completely blocked the effects of CPA treatment [1, 13]: < 0.3 µM

Compound: O[C@@H]1CCN(Cc2ccc(-c3cnc4[nH]cc(-c5cccc(Cl)c5)c4c3)cc2)C1 [12l, (R)-1-(4-(3-(3-Chlorophenyl)-1H-pyrrolo[2,3-b]pyridin-5-yl)benzyl)pyrrolidin-3-ol]
inhibition of JNK pathway components (JNK pathway): effectively inhibit the same JNK pathway components as compound 1
concentrations that completely blocked the effects of CPA treatment [1, 13]: < 0.3 µM

Compound: Nc1ncc(C(=O)NC2CN(C(=O)C3CC3)C2)c2ccc(-c3cccc(F)c3)nc12 [GNE-495]
rescue of CPA toxicity / neuroprotection [4]: neuroprotective
selectivity score (kinases with <20% activity remaining / total kinases assayed) ([5]; 1 μM, cell-free, calculated from published data, ref Ndubaku et al., 2015): 0.01

Compound: Cn1c2ccccc2c2c3c(c4c5ccccc5n(CCC#N)c4c21)CNC3=O [Gö6976]
protection of motor neurons from ER stress [6]: protect motor neurons from ER stress

Compound: Cc1nc(Nc2cnn(C3CCNCC3)c2)nc2c1N(C)C(=O)c1cc3ccccc3cc1N2C [HTH 01–015]
rescue of CPA toxicity / neuroprotection [4]: did not rescue CPA toxicity
concentrations toxic to motor neurons in the absence of CPA [4]: above 2 μM

Compound: COC(=O)[C@@]1(O)C[C@H]2O[C@]1(C)n1c3ccccc3c3c4c(c5c6ccccc6n2c5c31)C(=O)NC4 [K252a]
protection of motor neurons from ER stress [6]: protect motor neurons from ER stress

Compound: Nc1ccc(-c2cnc(N)c(-c3ccc(Cl)cc3)c2)cn1 [PF-6260933]
rescue of CPA toxicity / neuroprotection [4]: neuroprotective

IC50 (HGK [2]): 0.0003 µM
EC50 [3]: ~0.47 µM
activity at MLK3 (MLK3): slightly decreased inhibition of MLK3
Brain AUC ([7]; 10 mg/kg IP): 11570 (±1655) μg/L•h
Brain mean Cmax ([7]; 10 mg/kg IP): 1162 (±91.99) μg/kg
Brain AUC ([7]; 10 mg/kg OG): 8429 (±1458) μg/L•h
Brain mean Cmax ([7]; 10 mg/kg OG): 658.9 (±257.7) μg/kg
brain Cmax ([7]; IP-injected animals, 10 mg/kg): 1162 ng/g and 2.60 μM
Kp at 3 h ([7]; ip, 10 mg/kg): 3
Kp at 3 h ([7]; oral, 10 mg/kg): 3.3
Cmax ([7]; ip, 10 mg/kg): 0.454 µg/mL
Cmax ([7]; po, 10 mg/kg): 0.184 µg/mL
Compound: OCCN1CCN(Cc2ccc(-c3cnc4[nH]cc(-c5cccc(Cl)c5)c4c3)cc2)CC1 [Prostetin/12k, 2-(4-(4-(3-(3-Chlorophenyl)-1H-pyrrolo[2,3-b]pyridin-5-yl)benzyl)piperazin-1-yl)ethan-1-ol]
inhibition of JNK pathway components (JNK pathway): effectively inhibit the same JNK pathway components as compound 1
concentrations that significantly attenuated TNFα release ([3]; LPS-stimulated N9 microglia): ≥ 0.5 µM
potency relative to compound 1 (fold less potent) ([3]; suppression of TNFα release): ~ 5 x
concentration at which maximum efficacy (Emax) was observed [1, 13]: 0.5 µM
EC50 ([1]; 72 h): 0.1 µM

Compound: CS(=O)(=O)O.Cn1cc(C2=C(c3cn(CCCSC(=N)N)c4ccccc34)C(=O)NC2=O)c2ccccc21 [Ro-318220 mesylate]
protection of CPA-treated motor neurons [8]: mildly protective

Compound: CCC(=O)Nc1cccc(Oc2nc(Nc3ccc(N4CCN(C)CC4)cc3OC)ncc2Cl)c1 [WZ4003]
rescue of CPA toxicity / neuroprotection [4]: did not rescue CPA toxicity
concentrations toxic to motor neurons in the absence of CPA [4]: above 2 μM

Compound: O=C1Cc2c([nH]c3ccc([N+](=O)[O-])cc23)-c2ccccc2N1 [alsterpaullone]
rescue of CPA toxicity / neuroprotection [4]: more potent than kenpaullone

Compound: COc1cc(Nc2c(C#N)cnc3cc(OCCCN4CCN(C)CC4)c(OC)cc23)c(Cl)cc1Cl [bosutinib]
protection of CPA-treated motor neurons [8]: mildly protective

Compound: CN1CCN(Cc2ccc(-c3cnc4[nH]cc(-c5ccc6[nH]ccc6c5)c4c3)cc2)CC1 [compound 1, 3-(1H-Indol-5-yl)-5-(4-((4-methylpiperazin-1-yl)methyl)phenyl)-1H-pyrrolo[2,3-b]pyridine, reference compound]
IC50 (HGK [2]): 0.00593 µM
JNK activation (phospho-JNK Thr183/Tyr185) compared to CPA alone (JNK pathway; [14]): significantly decreased JNK activation
phosphorylation of MKK4 at Ser257 (JNK pathway; [14]): attenuated the phosphorylation
EC50 [3]: 0.2 µM
IC50 (MLK3): 0.0186 µM
Brain AUC ([7]; 10 mg/kg IP): 1568 (±147.1) μg/L•h
Brain mean Cmax ([7]; 10 mg/kg IP): 208.8 (±10.21) μg/kg
Brain AUC ([7]; 10 mg/kg OG): 567.2 (±110.5) μg/L•h
Brain mean Cmax ([7]; 10 mg/kg OG): 83.35 (±21.40) μg/kg
Kp at 3 h ([7]; ip, 10 mg/kg): 0.23
Kp at 3 h ([7]; oral, 10 mg/kg): 0.19
Cmax ([7]; ip, 10 mg/kg): 0.972 µg/mL
Cmax ([7]; po, 10 mg/kg): 0.476 µg/mL
rescue of CPA toxicity / neuroprotection [4]: neuroprotective
inhibition of HGK activity (HGK [9]): > 99%
bioavailability (%F) as measured in the plasma [10]: 41
selectivity score (kinases with <20% activity remaining / total kinases assayed) ([5]; similar conditions, based on data from ref Goodfellow et al. (2013)): 0.36
effect on HIV-mediated microgliosis in the brain ([11]; IP 10 mg/kg twice a day for 28 days): attenuate Human Immunodeficiency Virus (HIV)-mediated microgliosis
tolerability over long-term dosing [11]: well-tolerated
maximum motor neuron survival compared to untreated controls ([1]; CPA 33 μM, 72 h, CPA alone ~10%): 102%
concentration at which maximum efficacy (Emax) was observed [1, 13]: 1 µM

Compound: O=C1Cc2c([nH]c3ccc(Br)cc23)-c2ccccc2N1 [kenpaullone]
protection of motor neurons from ER stress [6]: protect motor neurons from ER stress

Compound: CCN(CC)CCNC(=O)c1c(C)[nH]c(/C=C2\C(=O)Nc3ccc(F)cc32)c1C [sunitinib]
protection of motor neurons from ER stress [6]: protect motor neurons from ER stress
blood-brain barrier crossing [12]: does not readily cross the blood-brain barrier
